Legend:
Rattus norvegicus [1] = assay: Tested in vivo for the biodistribution in rat uterus/blood at 1 hour after intravenous dose of 50 microCi of the drug and 15 ug of estradiol; type: ADME, organism-based
Summary of the method: (§1)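 Female Sprague-Dawley rats, 25 days old (~40–53 g), ether-anesthetized, given the 18F-labeled estrogen iv via femoral vein in 10% ethanol saline. […] Others were sacrificed by decapitation at 1 or 3 h. Blood and organs were excised, weighed and gamma counted as % injected dose/g, mean ± SD, typically n = 5 (4–6).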

Rattus norvegicus [2] = assay: Tested in vivo for the biodistribution in rat uterus/muscle after 3 hours following an intravenous dose of 50 microCi of drug in 10%ethanol saline; type: ADME, organism-based, Muscle tissue; summary of the method: as §1
Rattus norvegicus [3] = assay: Tested in vivo for the biodistribution in rat uterus/muscle at 1 hour after intravenous dose of 50 microCi of drug in 10%ethanol saline; type: ADME, organism-based, Muscle tissue; summary of the method: as §1
Rattus norvegicus [4] = assay: Tested in vivo for the biodistribution in rat uterus/muscle at 1 hour after intravenous dose of 50 microCi of the drug and 15 ug of estradiol; type: ADME, organism-based, Muscle tissue; summary of the method: as §1
Rattus norvegicus [5] = assay: Tested in vivo for the biodistribution in blood of female rat after 3 hours following an intravenous dose of 50 microCi of drug in 10%ethanol saline; type: ADME, organism-based
Summary of the method: (§2)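 Ether-anesthetized 25-day-old female Sprague-Dawley rats (~40–53 g) got the [18F] tracer in 10% ethanol saline via femoral vein. Rats were decapitated at 1 or 3 h, and blood and organs were weighed and gamma-counted. Values are % injected dose/g as mean ± SD, n = 5 per time point.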

Rattus norvegicus [6] = assay: Tested in vivo for the biodistribution in rat bone at 1 hour after intravenous dose of 50 microCi of drug in 10%ethanol saline; type: ADME, organism-based, Bone element; summary of the method: as §2
Rattus norvegicus [7] = assay: Tested in vivo for the biodistribution in rat bone at 1 hour after intravenous dose of 50 microCi of the drug and 15 ug of estradiol; type: ADME, organism-based, Bone element
Rattus norvegicus [8] = assay: Tested in vivo for the biodistribution in rat ovaries after 3 hours following an intravenous dose of 50 microCi of drug in 10%ethanol saline; type: ADME, organism-based, Female gonad
Summary of the method: (§3)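 Immature (25-day-old) female Sprague-Dawley rats, ether-anesthetized, given the fluorine-18-labeled estrogen by femoral vein injection in 10% ethanol saline. […] Other groups were killed by decapitation at 1 or 3 h. Blood and organs were weighed and gamma-counted. Data are % injected dose/g, mean ± SD, typically n = 5 per group.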

Rattus norvegicus [9] = assay: Tested in vivo for the biodistribution in rat ovaries at 1 hour after intravenous dose of 50 microCi of drug in 10%ethanol saline; type: ADME, organism-based, Female gonad; summary of the method: as §3
Rattus norvegicus [10] = assay: Tested in vivo for the biodistribution in rat ovaries at 1 hour after intravenous dose of 50 microCi of the drug and 15 ug of estradiol; type: ADME, organism-based, Female gonad; summary of the method: as §3
Rattus norvegicus [11] = assay: Tested in vivo for the biodistribution in rat muscle after 3 hours following an intravenous dose of 50 microCi of drug in 10%ethanol saline; type: ADME, organism-based, Muscle tissue; summary of the method: as §3
Rattus norvegicus [12] = assay: Tested in vivo for the biodistribution in rat muscle at 1 hour after intravenous dose of 50 microCi of drug in 10%ethanol saline; type: ADME, organism-based, Muscle tissue; summary of the method: as §3
Rattus norvegicus [13] = assay: Tested in vivo for the biodistribution in rat muscle at 1 hour after intravenous dose of 50 microCi of the drug and 15 ug of estradiol; type: ADME, organism-based, Muscle tissue; summary of the method: as §3
Rattus norvegicus [14] = assay: Tested in vivo for the biodistribution in rat thymus after 3 hours following an intravenous dose of 50 microCi of drug in 10%ethanol saline; type: ADME, organism-based; summary of the method: as §3
Rattus norvegicus [15] = assay: Tested in vivo for the biodistribution in rat thymus at 1 hour after intravenous dose of 50 microCi of drug in 10%ethanol saline; type: ADME, organism-based; summary of the method: as §3
Rattus norvegicus [16] = assay: Tested in vivo for the biodistribution in rat thymus at 1 hour after intravenous dose of 50 microCi of the drug and 15 ug of estradiol; type: ADME, organism-based; summary of the method: as §3
Rattus norvegicus [17] = assay: Tested in vivo for the biodistribution in rat uterus after 3 hours following an intravenous dose of 50 microCi of drug in 10%ethanol saline; type: ADME, organism-based; summary of the method: as §3
Rattus norvegicus [18] = assay: Tested in vivo for the biodistribution in rat uterus at 1 hour after intravenous dose of 50 microCi of drug in 10%ethanol saline; type: ADME, organism-based; summary of the method: as §1
Rattus norvegicus [19] = assay: Tested in vivo for the biodistribution in rat uterus at 1 hour after intravenous dose of 50 microCi of the drug and 15 ug of estradiol; type: ADME, organism-based; summary of the method: as §1
Rattus norvegicus [20] = assay: Tested in vivo for the biodistribution in rat uterus/blood after 3 hours following an intravenous dose of 50 microCi of drug in 10%ethanol saline; type: ADME, organism-based; summary of the method: as §1
Rattus norvegicus [21] = assay: Tested in vivo for the biodistribution in blood of female rat at 1 hour after intravenous dose of 50 microCi of drug in 10%ethanol saline; type: ADME, organism-based; summary of the method: as §2
Rattus norvegicus [22] = assay: Tested in vivo for the biodistribution in blood of female rat at 1 hour after intravenous dose of 50 microCi of the drug and 15 u g of estradiol; type: ADME, organism-based
Rattus norvegicus [23] = assay: Tested in vivo for the biodistribution in rat bone after 3 hours following an intravenous dose of 50 microCi of drug in 10%ethanol saline; type: ADME, organism-based, Bone element; summary of the method: as §2
Rattus norvegicus [24] = assay: Tested in vivo for the biodistribution in rat fat at 1 hour after intravenous dose of 50 microCi of drug in 10%ethanol saline; type: ADME, organism-based, Adipose tissue; summary of the method: as §2
Rattus norvegicus [25] = assay: Tested in vivo for the biodistribution in rat fat at 1 hour after intravenous dose of 50 microCi of the drug and 15 ug of estradiol; type: ADME, organism-based, Adipose tissue
Rattus norvegicus [26] = assay: Tested in vivo for the biodistribution in rat kidney after 3 hours following an intravenous dose of 50 microCi of drug in 10%ethanol saline; type: ADME, organism-based; summary of the method: as §2
Rattus norvegicus [27] = assay: Tested in vivo for the biodistribution in rat kidney at 1 hour after intravenous dose of 50 microCi of drug in 10%ethanol saline; type: ADME, organism-based; summary of the method: as §2
Rattus norvegicus [28] = assay: Tested in vivo for the biodistribution in rat kidney at 1 hour after intravenous dose of 50 microCi of the drug and 15 u g of estradiol; type: ADME, organism-based; summary of the method: as §3
Rattus norvegicus [29] = assay: Tested in vivo for the biodistribution in rat liver after 3 hours following an intravenous dose of 50 microCi of drug in 10%ethanol saline; type: ADME, organism-based; summary of the method: as §3
Rattus norvegicus [30] = assay: Tested in vivo for the biodistribution in rat liver at 1 hour after intravenous dose of 50 microCi of drug in 10%ethanol saline; type: ADME, organism-based; summary of the method: as §3
Rattus norvegicus [31] = assay: Tested in vivo for the biodistribution in rat liver at 1 hour after intravenous dose of 50 microCi of the drug and 15 u g of estradiol; type: ADME, organism-based; summary of the method: as §3
[32] = Partition coefficient (logP); type: physicochemical; conditions: octanol/water
Summary of the method: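 Octanol/water log P estimated from log k'w measured by reversed-phase HPLC (Minick method) on a C8 silica column.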

[33] = target: T1, Alpha-fetoprotein (Rattus norvegicus) (UniProt P02773); assay: Relative binding affinity for Alphafetoprotein
T1 sequence (whole entry): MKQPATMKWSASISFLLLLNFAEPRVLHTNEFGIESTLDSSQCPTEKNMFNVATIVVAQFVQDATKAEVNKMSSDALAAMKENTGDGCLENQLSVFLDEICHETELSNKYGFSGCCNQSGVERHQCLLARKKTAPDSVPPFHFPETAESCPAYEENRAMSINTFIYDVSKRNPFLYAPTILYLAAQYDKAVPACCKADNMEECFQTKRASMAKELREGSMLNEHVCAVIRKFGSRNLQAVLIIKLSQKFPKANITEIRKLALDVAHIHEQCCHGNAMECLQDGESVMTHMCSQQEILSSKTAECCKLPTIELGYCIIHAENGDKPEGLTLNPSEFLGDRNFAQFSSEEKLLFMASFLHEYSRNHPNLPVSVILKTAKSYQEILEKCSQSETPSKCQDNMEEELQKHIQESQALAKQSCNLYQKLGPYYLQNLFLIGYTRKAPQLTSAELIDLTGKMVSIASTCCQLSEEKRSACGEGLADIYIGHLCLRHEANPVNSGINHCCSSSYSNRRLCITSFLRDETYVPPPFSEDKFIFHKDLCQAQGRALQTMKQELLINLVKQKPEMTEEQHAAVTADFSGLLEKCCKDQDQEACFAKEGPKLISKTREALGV

[34] = target: T2, Sex hormone-binding globulin (Homo sapiens) (UniProt P04278); assay: Relative binding affinity against sex steroid binding protein (SBP)
T2 sequence (whole entry): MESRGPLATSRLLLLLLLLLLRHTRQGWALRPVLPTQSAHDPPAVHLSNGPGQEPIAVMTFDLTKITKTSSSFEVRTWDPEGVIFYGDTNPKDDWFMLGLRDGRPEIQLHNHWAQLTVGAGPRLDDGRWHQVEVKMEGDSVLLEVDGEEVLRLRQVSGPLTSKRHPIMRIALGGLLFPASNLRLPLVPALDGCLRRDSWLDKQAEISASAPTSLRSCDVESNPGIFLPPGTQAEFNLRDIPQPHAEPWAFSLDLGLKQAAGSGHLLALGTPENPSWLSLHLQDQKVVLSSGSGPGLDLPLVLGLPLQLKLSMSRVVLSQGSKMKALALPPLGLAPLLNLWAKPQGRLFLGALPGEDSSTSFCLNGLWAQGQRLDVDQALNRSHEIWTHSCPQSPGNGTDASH

[35] = Tested in vivo for the biodistribution in rat fat after 3 hours following an intravenous dose of 50 microCi of drug in 10%ethanol saline; parameters: species or system Adipose tissue; summary of the method: as §2
Rattus norvegicus [36] = assay: Tested in vivo for the biodistribution in rat uterus/blood at 1 hour after intravenous dose of 50 microCi of drug in 10%ethanol saline; type: ADME, organism-based; summary of the method: as §1
[37] = target: T3, Estrogen receptor (Rattus norvegicus) (UniProt P06211+Q62986)
[38] = target: T3, Estrogen receptor (Rattus norvegicus); remark: listed apart in the source

CO[C@H]1C[C@]2(C)[C@@H](O)[C@@H](F)C[C@H]2[C@@H]2CCc3cc(O)ccc3[C@H]21
Injected (dose/g) (Rattus norvegicus [1]): 3.73%
Injected (Rattus norvegicus [2]): 47.73%
Injected (dose/g) (Rattus norvegicus [3]): 25.57%
Injected (dose/g) (Rattus norvegicus [4]): 4.49%
Injected (Rattus norvegicus [5]): 0.117%
Injected (dose/g) (Rattus norvegicus [6]): 0.515%
Injected (dose/g) (Rattus norvegicus [7]): 0.604%
Injected (Rattus norvegicus [8]): 1.409%
Injected (Rattus norvegicus [9]): 2.466%
Injected (Rattus norvegicus [10]): 0.417%
Injected (dose/g) (Rattus norvegicus [11]): 0.107%
Injected (dose/g) (Rattus norvegicus [12]): 0.251%
Injected (Rattus norvegicus [13]): 0.149%
Injected (dose/g) (Rattus norvegicus [14]): 0.175%
Injected (dose/g) (Rattus norvegicus [15]): 0.391%
Injected (dose/g) (Rattus norvegicus [16]): 0.135%
Injected (Rattus norvegicus [17]): 4.813%
Injected (dose/g) (Rattus norvegicus [18]): 6.12%
Injected (Rattus norvegicus [19]): 0.671%
Injected (Rattus norvegicus [20]): 43.47%
Injected (Rattus norvegicus [21]): 0.148%
Injected (Rattus norvegicus [22]): 0.184%
Injected (Rattus norvegicus [23]): 0.646%
Injected (Rattus norvegicus [24]): 0.516%
Injected (Rattus norvegicus [25]): 0.338%
Injected (Rattus norvegicus [26]): 0.429%
Injected (Rattus norvegicus [27]): 0.946%
Injected (dose/g) (Rattus norvegicus [28]): 0.579%
Injected (dose/g) (Rattus norvegicus [29]): 0.893%
Injected (Rattus norvegicus [30]): 1.178%
Injected (Rattus norvegicus [31]): 1.397%
logP [32]: 2.35
relative binding affinity (RBA) [33]: 0.062
relative binding affinity (RBA) [34]: 0.087
Injected [35]: 0.402%
Injected (dose/g) (Rattus norvegicus [36]): 41.7%
NSB [37]: 0.39
BSI [38]: 34

Reference: ChEMBL document CHEMBL1126705, “16 beta-([18F]fluoro)estrogens: systematic investigation of a new series of fluorine-18-labeled estrogens as potential imaging agents for estrogen-receptor-positive breast tumors” (J Med Chem, 1993)
